Measurements taken from ChEMBL document CHEMBL4354826, “Structure-Based Discovery of SD-36 as a Potent, Selective, and Efficacious PROTAC Degrader of STAT3 Protein” (J Med Chem, 2019).
Activity calls are given as the source filed them. No cut-off for these calls is given here.

Tests used:
[1] = target: Signal transducer and activator of transcription 3 (Homo sapiens, UniProt P40763); experiment: Binding affinity to recombinant human His/SUMO-tagged STAT3 (127 to 688 residues) expressed in Escherichia coli Rosetta (DE3) incubated for 1 hr by fluorescence polarization assay
[2] = target: T1, Protein cereblon/Signal transducer and activator of transcription 3 (Homo sapiens, UniProt P40763+Q96SW2); experiment: Protac activity at CRBN/STAT3 in human MOLM16 cells assessed as degradation of STAT3 incubated for 4 hrs by Western blot analysis; type: cell-based
Outline: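 Molm-16 cells treated 4 h with serially diluted compound. Lysates immunoblotted (SDS–PAGE, PVDF, 5% blocker/TBST, chemiluminescence) for total STAT3 and pSTAT3 Y705. DC50 taken as the concentration reducing total STAT3 by 50%.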
Target sequence in this assay (P40763 whole entry): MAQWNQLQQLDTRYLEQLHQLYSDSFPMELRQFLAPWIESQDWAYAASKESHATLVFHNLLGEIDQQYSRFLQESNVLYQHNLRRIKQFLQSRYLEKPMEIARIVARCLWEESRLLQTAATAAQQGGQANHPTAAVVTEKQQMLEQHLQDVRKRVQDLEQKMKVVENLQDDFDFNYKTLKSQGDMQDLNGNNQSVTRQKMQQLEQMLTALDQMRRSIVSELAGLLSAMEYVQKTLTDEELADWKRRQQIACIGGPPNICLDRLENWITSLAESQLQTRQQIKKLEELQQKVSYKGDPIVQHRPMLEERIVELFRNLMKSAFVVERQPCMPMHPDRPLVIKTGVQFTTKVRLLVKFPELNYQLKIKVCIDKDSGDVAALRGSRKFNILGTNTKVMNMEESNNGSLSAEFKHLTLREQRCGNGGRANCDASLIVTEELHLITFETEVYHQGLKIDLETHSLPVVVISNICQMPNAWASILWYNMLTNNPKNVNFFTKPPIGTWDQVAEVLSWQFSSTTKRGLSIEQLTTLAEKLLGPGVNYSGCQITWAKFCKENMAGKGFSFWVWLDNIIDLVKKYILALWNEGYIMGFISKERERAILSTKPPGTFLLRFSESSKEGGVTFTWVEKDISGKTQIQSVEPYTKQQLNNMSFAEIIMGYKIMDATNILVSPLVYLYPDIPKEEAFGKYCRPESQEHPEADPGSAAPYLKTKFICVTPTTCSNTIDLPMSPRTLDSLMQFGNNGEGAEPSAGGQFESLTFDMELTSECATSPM
Target sequence in this assay (Q96SW2 whole entry): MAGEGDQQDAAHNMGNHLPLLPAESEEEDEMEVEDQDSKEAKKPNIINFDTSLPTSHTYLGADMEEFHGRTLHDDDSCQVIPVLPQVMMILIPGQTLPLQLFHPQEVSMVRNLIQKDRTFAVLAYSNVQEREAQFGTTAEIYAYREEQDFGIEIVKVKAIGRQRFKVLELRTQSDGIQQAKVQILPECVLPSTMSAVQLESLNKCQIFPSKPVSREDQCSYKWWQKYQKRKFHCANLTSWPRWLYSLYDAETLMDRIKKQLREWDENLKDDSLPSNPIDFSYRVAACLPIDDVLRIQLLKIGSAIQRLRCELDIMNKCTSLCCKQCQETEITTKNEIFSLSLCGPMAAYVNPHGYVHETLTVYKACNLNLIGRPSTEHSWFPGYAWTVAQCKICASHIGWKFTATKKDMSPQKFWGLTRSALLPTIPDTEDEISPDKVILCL

[3] = target: T1, Protein cereblon/Signal transducer and activator of transcription 3; experiment: Protac activity at CRBN/STAT3 in human SUDHL1 cells assessed as degradation of STAT3 incubated for 16 hrs by Western blot analysis; type: cell-based
Target sequence in this assay (P40763 whole entry): as the sequence (P40763 whole entry) above
Target sequence in this assay (Q96SW2 whole entry): as the sequence (Q96SW2 whole entry) above

[4] = Antiproliferative activity against human MOLM16 cells assessed as reduction in cell viability incubated for 4 days by cell-titer glo luminescent assay; type: functional, cell-based; conditions: MOLM16, 96 h
Outline: (§1)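 Viability assay: cells incubated with serially diluted compounds for 4 days, viability read by CellTiter-Glo luminescence; IC50 from concentration–response.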

SU-DHL-1 = experiment: Antiproliferative activity against human SUDHL1 cells assessed as reduction in cell viability incubated for 4 days by cell-titer glo luminescent assay; type: functional, cell-based; conditions: SU-DHL-1, 96 h; outline: as §1
[5] = target: T1, Protein cereblon/Signal transducer and activator of transcription 3; experiment: Protac activity at CRBN/STAT3 in human MOLM16 cells assessed as degradation of STAT3 at 0.01 to 10 uM incubated for 4 hrs by Western blot analysis; type: cell-based
Outline: (§2)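 Molm-16 cells treated 4 h with test compound at 0.01–10 μM, or control compounds at 10 μM. Lysates separated by SDS–PAGE, transferred to PVDF, blocked 1 h in 5% blocker/TBST, probed for each STAT protein, and detected by chemiluminescence.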
Target sequence in this assay (P40763 2-770 limits assumed): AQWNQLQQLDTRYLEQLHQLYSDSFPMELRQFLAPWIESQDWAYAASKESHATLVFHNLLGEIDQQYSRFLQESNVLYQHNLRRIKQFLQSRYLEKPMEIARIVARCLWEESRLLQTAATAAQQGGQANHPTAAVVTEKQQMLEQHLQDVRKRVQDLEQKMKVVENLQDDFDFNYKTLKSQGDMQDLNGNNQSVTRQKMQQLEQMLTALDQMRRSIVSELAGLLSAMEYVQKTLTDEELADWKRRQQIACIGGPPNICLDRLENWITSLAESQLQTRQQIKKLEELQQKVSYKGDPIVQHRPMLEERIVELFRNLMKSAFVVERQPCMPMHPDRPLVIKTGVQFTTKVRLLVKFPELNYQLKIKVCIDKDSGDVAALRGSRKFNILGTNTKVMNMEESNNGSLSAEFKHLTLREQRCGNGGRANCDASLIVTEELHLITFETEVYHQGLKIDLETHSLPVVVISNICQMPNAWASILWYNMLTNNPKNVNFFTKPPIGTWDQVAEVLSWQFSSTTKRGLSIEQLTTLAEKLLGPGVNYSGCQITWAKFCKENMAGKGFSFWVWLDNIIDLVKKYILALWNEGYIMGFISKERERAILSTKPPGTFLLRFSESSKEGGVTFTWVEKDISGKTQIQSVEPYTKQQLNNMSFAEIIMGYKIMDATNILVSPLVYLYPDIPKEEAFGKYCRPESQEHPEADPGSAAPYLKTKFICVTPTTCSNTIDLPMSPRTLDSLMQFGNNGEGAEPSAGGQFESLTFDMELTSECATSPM
Target sequence in this assay (Q96SW2 whole entry partner): as the sequence (Q96SW2 whole entry) above

[6] = target: T2, Protein cereblon/Signal transducer and activator of transcription 1-alpha/beta (Homo sapiens) (UniProt P42224+Q96SW2); experiment: Protac activity at CRBN/STAT1 in human MOLM16 cells assessed as degradation of STAT1 at 0.01 to 10 uM incubated for 4 hrs by Western blot analysis; type: cell-based; outline: as §2
[7] = target: Protein cereblon/Signal transducer and activator of transcription 2 (Homo sapiens) (UniProt Q96SW2+P52630); experiment: Protac activity at CRBN/STAT2 in human MOLM16 cells assessed as degradation of STAT2 at 0.01 to 10 uM incubated for 4 hrs by Western blot analysis; type: cell-based; outline: as §2
[8] = target: T3, Protein cereblon/Signal transducer and activator of transcription 4 (Homo sapiens) (UniProt Q96SW2+Q14765); experiment: Protac activity at CRBN/STAT4 in human MOLM16 cells assessed as degradation of STAT4 at 0.01 to 10 uM incubated for 4 hrs by Western blot analysis; type: cell-based; outline: as §2
[9] = target: Protein cereblon/Signal transducer and activator of transcription 5A (Homo sapiens) (UniProt P42229+Q96SW2); experiment: Protac activity at CRBN/STAT5A in human MOLM16 cells assessed as degradation of STAT5A at 0.01 to 10 uM incubated for 4 hrs by Western blot analysis; type: cell-based; outline: as §2
[10] = target: Protein cereblon/Signal transducer and activator of transcription 6 (Homo sapiens) (UniProt P42226+Q96SW2); experiment: Protac activity at CRBN/STAT6 in human MOLM16 cells assessed as degradation of STAT6 at 0.01 to 10 uM incubated for 4 hrs by Western blot analysis; type: cell-based; outline: as §2
[11] = target: T1, Protein cereblon/Signal transducer and activator of transcription 3; experiment: Protac activity at CRBN/STAT3 in human SUDHL1 cells assessed as degradation of STAT3 at 0.01 to 10 uM incubated for 18 hrs by Western blot analysis; type: cell-based
Outline: (§3)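 SU-DHL-1 cells treated 18 h with test compound at 0.01–10 μM, or control compounds at 10 μM. Lysates separated by SDS–PAGE, transferred to PVDF, blocked 1 h in 5% blocker/TBST, probed for each STAT protein, and detected by chemiluminescence.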
Target sequence in this assay (P40763 2-770 limits assumed): as the sequence (P40763 2-770 limits assumed) above
Target sequence in this assay (Q96SW2 whole entry partner): as the sequence (Q96SW2 whole entry) above

[12] = target: T2, Protein cereblon/Signal transducer and activator of transcription 1-alpha/beta (Homo sapiens); experiment: Protac activity at CRBN/STAT1 in human SUDHL1 cells assessed as degradation of STAT1 at 0.01 to 10 uM incubated for 18 hrs by Western blot analysis; type: cell-based; outline: as §3
[13] = target: T3, Protein cereblon/Signal transducer and activator of transcription 4 (Homo sapiens); experiment: Protac activity at CRBN/STAT4 in human SUDHL1 cells assessed as degradation of STAT4 at 0.01 to 10 uM incubated for 18 hrs by Western blot analysis; type: cell-based; outline: as §3
Homo sapiens [14] = species on record: Homo sapiens; experiment: Selectivity index, ratio of protac activity at CRBN/STAT2 in human MOLM16 cells to protac activity at CRBN/STAT3 in human MOLM16 cells; type: cell-based
Outline: (§4)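 Molm-16 cells treated 4 h with compound at 0.01–10 μM, or controls at 10 μM. Western blot of lysates: SDS–PAGE, PVDF, 1 h block in 5% blocker/TBST, primary and secondary antibodies, chemiluminescent detection. STAT1, -2, -4, -5A/B and -6 levels read against STAT3 to give degradation selectivity.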

Homo sapiens [15] = species on record: Homo sapiens; experiment: Selectivity index, ratio of protac activity at CRBN/STAT4 in human MOLM16 cells to protac activity at CRBN/STAT3 in human MOLM16 cells; type: cell-based; outline: as §4
Homo sapiens [16] = species on record: Homo sapiens; experiment: Selectivity index, ratio of protac activity at CRBN/STAT1 in human SUDHL1 cells to protac activity at CRBN/STAT3 in human SUDHL1 cells; type: cell-based
Outline: (§5)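 SU-DHL-1 cells treated 18 h with compound at 0.01–10 μM, or controls at 10 μM. Immunoblotting used SDS–PAGE, PVDF transfer, 1 h block in 5% blocker/TBST, primary and secondary antibodies and chemiluminescence. Levels of other STAT family members compared with STAT3 to express degradation selectivity.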

Homo sapiens [17] = species on record: Homo sapiens; experiment: Selectivity index, ratio of protac activity at CRBN/STAT4 in human SUDHL1 cells to protac activity at CRBN/STAT3 in human SUDHL1 cells; type: cell-based; outline: as §5
Homo sapiens [18] = species on record: Homo sapiens; experiment: Selectivity index, ratio of protac activity at CRBN/STAT5B in human SUDHL1 cells to protac activity at CRBN/STAT3 in human SUDHL1 cells; type: cell-based; outline: as §5
Homo sapiens [19] = species on record: Homo sapiens; experiment: Selectivity index, ratio of protac activity at CRBN/STAT6 in human SUDHL1 cells to protac activity at CRBN/STAT3 in human SUDHL1 cells; type: cell-based; outline: as §5
Mus musculus [20] = experiment: In vivo degradation of STAT3 in SCID mouse xenografted with MOLM-16 cells at 50 mg/kg, iv measured upto 72 hrs by Western blot analysis relative to control; type: functional
Outline: (§6)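 SCID mice bearing subcutaneous Molm-16 tumors (3 × 10^6 cells in Matrigel; treated at ~150 mm3) given a single intravenous dose in 10% PEG400 + 90% PBS, or vehicle. Tumors harvested at time points. Lysates immunoblotted for total STAT3 and pSTAT3 Y705, compared with vehicle control.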

Mus musculus [21] = experiment: In vivo degradation of phosphorylated STAT3 Y705 in SCID mouse xenografted with MOLM-16 cells at 50 mg/kg, iv measured upto 72 hrs by Western blot analysis relative to control; type: functional; outline: as §6
[22] = Antitumor activity against human MOLM16 cells xenografted in […] mouse assessed as tumor regression at 25 or 50 mg/kg, iv administered 3 times per week for 3 weeks; type: functional

T3 sequence (Q14765 whole entry, looked up): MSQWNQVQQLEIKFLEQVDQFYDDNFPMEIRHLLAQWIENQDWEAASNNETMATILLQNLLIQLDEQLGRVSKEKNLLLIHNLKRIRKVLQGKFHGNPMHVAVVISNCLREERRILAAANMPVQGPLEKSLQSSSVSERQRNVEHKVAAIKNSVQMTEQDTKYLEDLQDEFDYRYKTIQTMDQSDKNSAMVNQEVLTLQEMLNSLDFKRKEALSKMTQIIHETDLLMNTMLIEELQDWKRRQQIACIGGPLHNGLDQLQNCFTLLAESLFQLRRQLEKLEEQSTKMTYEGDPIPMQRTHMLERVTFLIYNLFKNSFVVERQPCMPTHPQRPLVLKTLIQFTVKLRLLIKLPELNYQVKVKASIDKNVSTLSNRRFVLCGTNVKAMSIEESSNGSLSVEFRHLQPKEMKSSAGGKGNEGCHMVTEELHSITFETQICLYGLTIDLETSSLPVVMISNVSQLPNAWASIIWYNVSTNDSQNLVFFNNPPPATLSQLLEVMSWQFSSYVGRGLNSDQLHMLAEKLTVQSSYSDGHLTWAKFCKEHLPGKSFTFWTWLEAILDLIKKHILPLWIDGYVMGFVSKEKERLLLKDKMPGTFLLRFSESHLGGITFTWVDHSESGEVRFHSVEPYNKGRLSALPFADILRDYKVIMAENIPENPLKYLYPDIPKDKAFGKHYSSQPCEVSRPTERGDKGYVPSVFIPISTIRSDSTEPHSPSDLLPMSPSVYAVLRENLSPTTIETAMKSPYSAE
T3 sequence (Q96SW2 whole entry, looked up): as the sequence (Q96SW2 whole entry) above
Sequence of Signal transducer and activator of transcription 3 (P40763 whole entry, the tested form may be a part): as the sequence (P40763 whole entry) above

For NC(=O)CC[C@H](NC(=O)[C@@H]1CC[C@@H]2CCN(C(=O)CCCCCC#Cc3cccc4c3CN(C3CCC(=O)NC3=O)C4=O)C[C@H](NC(=O)c3cc4cc(C(F)(F)P(=O)(O)O)ccc4[nH]3)C(=O)N21)C(=O)NC(c1ccccc1)c1ccccc1 (stereo partly drawn), the Kd [1] was 44 nM, the DC50 [2] was 60 nM and the DC50 [3] was 28 nM. For the same compound, the IC50 [4] was 13 nM, the IC50 (SU-DHL-1) was 610 nM and the Activity [5] was “Active”. The Activity [6] was “inactive”, the Activity [7] was “inactive” and the Activity [8] was “inactive”. For the same compound, the Activity [9] was “inactive”, the Activity [10] was “inactive” and the Activity [11] was “Active”. For the same compound, the Activity [12] was “inactive”, the Activity [13] was “inactive” and the Ratio (Homo sapiens [14]) was over 100. The Ratio (Homo sapiens [15]) was over 100, the Ratio (Homo sapiens [16]) was over 100 and the Ratio (Homo sapiens [17]) was over 100. The Ratio (Homo sapiens [18]) was over 100, the Ratio (Homo sapiens [19]) was over 100 and the Activity (Mus musculus [20]) was over 95%. For the same compound, the Activity (Mus musculus [21]) was over 90% and the Activity [22] was 100%.
